# An excerpt weighted towards active compounds, which were near 2.6% of everything screened.
# SIRT5 block – blocks human SIRT5 desuccinylation of peptide; Q9NXA8; Purified SirT5, succinyl-peptide AMC, trypsin-coupled fluorescence; inhibition, % at 15 µM; 330,000 compounds, 1.1% hits; in the data active = inhibition above about 15%
# UCH37 inh – inhibitors of human deubiquitinating enzyme UCH37 | 330,000 compounds, 0.33% hits | inhibition, % (no concentration beside the values) | AID 588478 | purified proteasome/UCH37, Ub-AMC cleavage fluorescence;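 active = mean inhibition over replicate wells above about 20%, limit read from the data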;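 note: 0% = compound-free wells with enzyme and 100% = wells lacking proteasome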
#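 Material: human UCH37 enzyme supplied as purified proteasome complex / Amount: 0.15 nM proteasome as dispensed / Buffer or medium: pH 7.4 Tris-HCl (50 mM) with ovalbumin, ATP-MgCl2, DTT / Times: preincubation 30 min, reaction 25 min, room temperature / Technique: AMC fluorescence from Ub-AMC cleavage, excitation 355 nm, emission 460 nm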
# NSD2 inh – blocks human histone methyltransferase NSD2. O96028. NSD2 peptide methylation, AlphaScreen, 120 min. inhibition, % at 12.5 µM. 310,000 compounds, 0.54% hits. AID 743445; in the data active = inhibition above about 50%
# FGF22 binding – FGF22 (human) thermal shift binding. Q9HCT0. recombinant FGF22 thermal shift, SYPRO orange fluorescence; percent of sucrose octasulfate shift, DMSO zero. activity (Tm shift, normalised), % at 9.99 µM. 340,000 compounds, 1.5% hits;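 active = mean Tm shift, scaled 0 neutral to 100 positive control, at about 1.3% or above, every replicate too, limit read from the data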
# Casp6 inh – inhibitors of human caspase-6; P55212; purified caspase-6, Z-VEID-R110 cleavage fluorescence; inhibition, % at 12.5 µM; 350,000 compounds, 0.53% hits; AID 686996;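 active = mean inhibition across replicates at least about 35%, with every replicate also reaching that limit, limit read from the data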;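 note: 0% = median of neutral control wells and 100% = no fluorescence left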
# * hit, by the source's call; x = not tested or not shown.
SMILES,SIRT5 block,UCH37 inh,NSD2 inh,FGF22 binding,Casp6 inh
C[C@@H]1CN([C@@H](C)CO)C(=O)c2cc(NC(=O)NC3CCCCC3)ccc2O[C@@H](C)CCCCO[C@H]1CN(C)Cc1ccc2c(c1)OCO2,-1.8,x,x,-0.3,0.8
CO[C@H]1CC[C@H]2CCN(C)C(=O)[C@@H](C)[C@H](OC)CN(C)C(=O)c3cc(C#N)ccc3OC[C@@H]1O2,15.8*,x,x,-0.3,-71.2
CO[C@@H](CN(C)C(=O)c1cnccn1)[C@H](C)CN([C@@H](C)CO)S(=O)(=O)c1ccc(Cl)cc1,3.2,x,x,-0.1,3.1
COc1ccc(S(=O)(=O)N(C)C[C@H]2OCCCC[C@H](C)Oc3ccc(NS(=O)(=O)c4ccc(C)cc4)cc3C(=O)N([C@@H](C)CO)C[C@@H]2C)cc1,22.0*,x,x,0.1,0.9
CC(C)NC(=O)Nc1ccc2c(c1)C(=O)N([C@@H](C)CO)C[C@@H](C)[C@@H](CN(C)C)OCCCC[C@@H](C)O2,5.7,x,x,-0.7,2.2
ON=C1CCCCc2ccccc21,x,1.5,x,x,x
COc1ccc(NS(=O)(=O)c2cccc(C(=O)NNC(=O)c3cc(C)oc3C)c2)cc1,8.5,1.5,4.0,0.2,-1.7
Nc1scc2c(C(=O)N/N=C/c3ccc(Cl)cc3)nn(-c3ccccc3)c(=O)c12,x,x,73.2*,x,x
COc1cc(C(=O)ON=C2C=CC(=O)C(C)=C2)cc(OC)c1OC,x,11.6,x,x,x
Cc1ccc(CSCC(=O)Nc2ccccc2F)cc1,-3.9,4.7,x,43.5*,-0.9
COc1cccc(C(=O)Nc2ccc3c(c2)C(=O)N(C)C[C@H](OC)[C@@H](C)CN(CCc2ccccc2)[C@@H](C)CO3)c1,18.3*,x,x,0.0,x
C[C@H]1CN([C@@H](C)CO)C(=O)c2cc(C#CCN(C)C)cnc2O[C@H]1CN(C)C(=O)c1cnccn1,3.3,x,x,-0.3,0.2
CC1(C)C2CC=C(C=NNC(=O)c3ccccc3O)C1C2 (stereo not drawn),x,0.0,x,x,x
COc1cccc(NC(=O)N[C@H]2C=C[C@H](CC(=O)N3CCN(C)CC3)O[C@H]2CO)c1,1.2,x,x,x,-1.8
COc1ccc(CN2CCN(CCCc3ccccc3)C(CCO)C2)c(OC)c1 (stereo not drawn),18.5*,0.2,6.6,-0.1,-8.6
Cc1ccc(S(=O)(=O)N(C)C[C@H]2OCCCC[C@@H](C)Oc3ccc(NS(=O)(=O)c4ccc(Cl)cc4)cc3C(=O)N([C@@H](C)CO)C[C@@H]2C)cc1,21.3*,x,x,0.1,1.6
Cc1ccc(S(=O)(=O)CC(=O)Nc2ccc3nc(C)sc3c2)cc1,23.6*,2.4,7.3,0.0,1.9
Cc1ccc(S(=O)(=O)Oc2ccc(/C=C3\C(=N)N4N=C(S(C)(=O)=O)SC4=NC3=O)cc2)cc1,12.2,4.3,46.7,0.0,58.7*
CC(=O)c1nn(-c2ccccc2)cc1C(=O)c1ccc(C)cc1,-3.0,6.6,-2.3,-0.1,0.0
CCCCNC(=S)N(C)N=Cc1ccccc1F,x,2.5,x,x,x
Cc1ccc(-c2cnc3c(c2)C(=O)N([C@@H](C)CO)C[C@H](C)[C@@H](CN(C)C(=O)c2cccnc2)O3)cc1,25.8*,x,x,-0.2,1.3
COc1ccccc1OCCSc1nc2ccccc2n1CC(O)CO (stereo not drawn),18.5*,-1.0,-2.0,0.0,1.1
C[C@@H]1CN([C@H](C)CO)C(=O)c2cc(NC(=O)CCC(F)(F)F)ccc2O[C@@H](C)CCCCO[C@@H]1CN(C)S(=O)(=O)c1ccc(Cl)cc1,9.2,x,x,-0.4,1.2
CCN(CC)CCCNC(=O)c1ccc2c(Cl)c3c(nc2c1)CCCC3,-4.0,1.9,44.1,0.3,-6.4
Cc1ccc(S(=O)(=O)N2C[C@@H]3CCCC[C@@H]3[C@@H](C)[C@H]2c2cn(Cc3ccccc3)c3ncccc23)cc1,22.1*,-1.0,x,-0.2,-2.3
SMILES,SIRT5 block,UCH37 inh,NSD2 inh,FGF22 binding,Casp6 inh
C/C(C=NNC(=O)c1ccc(C)nc1)=C\c1ccccc1,x,9.6,x,x,x
O=C(Nc1nc2ccccc2n1CCN1CCOCC1)c1ccc(Cn2cc([N+](=O)[O-])cn2)o1,-1.4,x,1.4,-0.1,0.0
O=S1(=O)CC(N2CCCCC2)CN1Cc1cn(Cc2ccccc2)nn1 (stereo not drawn),-5.4,x,x,-0.3,3.1
COC(=O)CC/C(=N/Nc1ccc(Cl)c(Cl)c1)C(=O)OC,7.5,x,-0.4,43.0*,-2.9
C[C@@H]1CN([C@@H](C)CO)C(=O)c2cc(NC(=O)Nc3ccc(F)cc3)ccc2O[C@H]1CN(C)S(C)(=O)=O,-0.6,x,x,0.1,2.0
O=C(Nc1ccccc1N1CCCC1)c1ccc(Cl)cc1Cl,-2.6,5.2,-1.9,0.0,0.0
O=C(Nc1cc(F)ccc1F)N1CC(=O)N2[C@@H](CO)[C@@H](c3ccc(C#CC4CCCCC4)cc3)[C@@H]2C1,21.0*,x,x,x,1.6
Cc1cc([N+](=O)[O-])c(C)cc1-c1ccc(C=Nn2cnnc2)o1,x,12.2,x,x,x
O=C(Oc1cccc(-n2cnnn2)c1)c1ccccc1Cl,-18.0,4.3,x,-0.2,46.4*
CCCNC(=O)N1CC2(C1)[C@H](c1ccccc1)[C@H](CO)N2C(=O)CC1CC1,-4.8,x,x,0.6,-0.6
COc1ccc(S(=O)(=O)Nc2ccc3c(c2)C(=O)N([C@H](C)CO)C[C@H](C)[C@H](CN(C)C(=O)Nc2c(C)noc2C)OCCCC[C@H](C)O3)cc1,1.9,x,x,1.3*,1.0
CCOCCCNC(=O)C1c2ccccc2Oc2ccccc21,-6.3,1.5,-1.4,0.0,41.3*
O=C(c1ccc(F)cc1)N1CC(=O)N2[C@@H](CO)[C@H](c3ccc(C#CCC4CCCC4)cc3)[C@@H]2C1,15.6*,x,x,-0.4,x
C[C@H](CO)N1C[C@H](C)[C@H](CN(C)S(=O)(=O)c2ccccc2)OCCCC[C@H](C)Oc2ccc(NS(=O)(=O)c3ccc(Cl)cc3)cc2C1=O,15.1*,x,x,0.1,2.7
CC(C)C#Cc1cnc2c(c1)C(=O)N([C@@H](C)CO)C[C@@H](C)[C@H](CN(C)C(=O)CC1CC1)O2,5.8,x,x,-0.1,0.5
O=c1c2c(n3nnnc3n1-c1ccccc1)-c1ccccc1CC21CCCC1,x,0.8,-1.3,x,x
CC(C)(C)c1cc(C(=O)N/N=C/c2ccccn2)n[nH]1,0.2,x,-0.8,0.0,3.3
Cc1ccc(C(C)C)c(OCCOCCN2CCNCC2)c1,1.2,8.8,-0.3,-0.1,-47.4
CO[C@@H]1CN(C)C(=O)c2cc(NC(=O)C3CC3)ccc2OC[C@@H](C)N(CCC(F)(F)F)C[C@@H]1C,3.5,x,x,-0.2,-2.2
Cc1ccc(S(=O)(=O)Nc2ccc3c(c2)C(=O)N([C@H](C)CO)C[C@@H](C)[C@@H](CN(C)S(=O)(=O)c2ccccc2)OCCCC[C@@H](C)O3)cc1,20.7*,x,x,x,1.7
Oc1ccccc1C=NNc1ccccc1,x,2.7,x,x,x
O=C(CC1C(=O)NCCN1CCCc1ccccc1)NCCc1ccccc1Cl (stereo not drawn),15.4*,-6.4,2.2,-0.2,-1.2

# Screening results: PubChem BioAssay, several laboratories
